Measured values reported in ChEMBL document CHEMBL4428039, “Anticancer properties of new synthetic hybrid molecules combining naphtho[2,3-b]furan-4,9-dione or benzo[f]indole-4,9-dione motif with phosphonate subunit” (Eur J Med Chem, 2016).
Active and inactive are the calls of the source. The calls are words filed in the database; no cut-off is given here.

Tests used:
[1] = test system: HL-60; test: Cytotoxicity against human HL60 cells assessed as inhibition of metabolic activity after 48 hrs by MTT assay; type: functional, cell-based; settings: HL-60, 48 h
Summary of the method: (§1)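 Exponentially growing cells seeded in 96-well plates and grown 24 h. Compounds in DMSO, diluted in medium (final DMSO <0.1%), added at 10^-7 to 10^-3 M for 48 h. MTT (5 mg/mL in PBS) then added for 2 h. Formazan dissolved in DMSO and read at 560 nm against untreated cells. IC50 taken from concentration–response curves; mean ± SD of ≥3 experiments.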

[2] = test system: NALM-6; test: Cytotoxicity against human NALM6 cells assessed as inhibition of metabolic activity after 48 hrs by MTT assay; type: functional, cell-based; settings: NALM-6, 48 h; summary of the method: as §1
[3] = test system: MCF7; test: Cytotoxicity against human MCF7 cells assessed as inhibition of metabolic activity after 48 hrs by MTT assay; type: functional, cell-based; settings: MCF7, 48 h; summary of the method: as §1
[4] = test system: HUVEC; test: Cytotoxicity against HUVEC assessed as inhibition of metabolic activity after 48 hrs by MTT assay; type: ADME, cell-based; settings: Homo sapiens; summary of the method: as §1
[5] = test system: MCF-10A; test: Cytotoxicity against human MCF10A cells assessed as inhibition of metabolic activity after 48 hrs by MTT assay; type: ADME, cell-based; summary of the method: as §1
[6] = Selectivity index, ratio of IC50 for human MCF10A cells to IC50 for human MCF7 cells; type: toxicity; settings: MCF10A cells versus MCF7 cells, read-out: Ratio IC50
[7] = test system: MCF7; test: Induction of ROS generation in human MCF7 cells at 200 uM after 1 hr by Cellrox Green staining based flow cytometry; type: functional, cell-based
Summary of the method: (§2)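 Positive-control ROS measurement in HL-60 and MCF-7 cells: menadione 200 µM for 1 h. Cells then stained with 5 µM CellROX Green for 30 min at 37 °C and analysed by flow cytometry. 3–4 independent experiments in triplicate, mean ± SEM.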

[8] = test system: HL-60; test: Induction of ROS generation in human HL60 cells at 200 uM after 1 hr by Cellrox Green staining based flow cytometry; type: functional, cell-based; summary of the method: as §2

## CCCCCCn1c(O)c(P(=O)(OCC)OCC)c2c1C(=O)c1ccccc1C2=O
[1]
  IC50: 30.7 µM
[2]
  IC50: 44.3 µM
[3]
  IC50: 19.5 µM

## COc1cccc2c1C(=O)c1c(O)c3c(c(O)c1C2=O)C[C@@](O)(C(=O)CO)C[C@@H]3O[C@H]1C[C@H](N)[C@H](O)[C@H](C)O1 [DOXORUBICIN]
[1]
  IC50: 0.11 µM
[4]
  IC50: 1.4 µM
[5]
  IC50: 1.2 µM

## CCOP(=O)(OCC)c1c(-c2cc(F)c(Cl)nc2Cl)oc2c1C(=O)c1ccccc1C2=O
[1]
  IC50: 5.94 µM
[6]
  selectivity ratio: 4
[2]
  IC50: 5.32 µM
[3]
  IC50: 2.85 µM
[4]
  IC50: 4.85 µM
[5]
  IC50: 9.79 µM

## CC1=CC(=O)c2ccccc2C1=O
[7]
  Activity: Active
[8]
  Activity: Active

## CCOP(=O)(OCC)c1c2c(n(Cc3ccccc3Cl)c1O)C(=O)c1ccccc1C2=O
[1]
  IC50: 42.4 µM
[2]
  IC50: 60.1 µM
[3]
  IC50: 65 µM

## CCOP(=O)(OCC)c1c(C)oc2c1C(=O)c1ccccc1C2=O
[1]
  IC50: 8.13 µM
[2]
  IC50: 5.85 µM
[3]
  IC50: 5.7 µM

## CCOP(=O)(OCC)c1c2c(n(C3CC3)c1O)C(=O)c1ccccc1C2=O
[1]
  IC50: 65 µM
[2]
  IC50: 51.3 µM
[3]
  IC50: 102 µM
